# Measured values published in publication PMC9380726 (ACS Pharmacology & Translational Science, 2022).
# Where two headings read alike, the source gives them in different places.
# Columns and labels:
# [1] = assay type: in vivo; conditions: rat, plasma, iv, 20 nmol/kg
# How it was run: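 Sprague–Dawley rats (200–300 g) were dosed at 20 nmol/kg i.v. or s.c. Blood (200 µL) was drawn at 2, 6, 10, 24, 30 and 48 h, processed to plasma, extracted and analysed by UPLC-MS. Quantification used a calibration curve from spiked plasma, and parameters came from non-compartmental analysis. Groups were n = 4 for s.c., and n = 3 or 1 for i.v.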
# [2] = after i.v. administration; cited from earlier work
# [3] = in rats; cited from earlier work
# [4] = PET imaging of 89Zr tracer, 17 MBq/kg; assay type: in vivo, rat
# How it was run: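 Sprague–Dawley rats (200–300 g) received the 89Zr tracer (formulated at 5 MBq/nmol) i.v. or s.c. at 17 MBq/kg (3 nmol/kg). They were PET-imaged under 2–3% isoflurane/O2 at 4, 8, 24, 72 and 168 h, with a 350–650 keV window. Scans ran 15 min (4, 8 h), 20 min (24 h), 30 min (72 h) and 60 min (168 h), followed by a 323 s Co-57 transmission scan for attenuation correction. Images were decay-corrected to injection and reported as %ID/g.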
compound,measurement,setting,value
CC[C@H](C)[C@H](NC(=O)[C@H](Cc1ccccc1)NC(=O)[C@H](CCC(=O)O)NC(=O)[C@H](CCCNC(=N)N)NC(=O)[C@H](C)NC(=O)[C@H](C)NC(=O)[C@H](CCC(N)=O)NC(=O)[C@H](CCC(=O)O)NC(=O)[C@H](CCC(=O)O)NC(=O)[C@H](CC(C)C)NC(=O)[C@H](Cc1ccc(O)cc1)NC(=O)[C@H](CO)NC(=O)[C@H](CO)NC(=O)[C@@H](NC(=O)[C@H](CC(=O)O)NC(=O)[C@H](CO)NC(=O)[C@@H](NC(=O)[C@H](Cc1ccccc1)NC(=O)[C@@H](NC(=O)CNC(=O)[C@H](CCC(=O)O)NC(=O)[C@H](C)NC(=O)CCc1c[nH]cn1)[C@@H](C)O)[C@@H](C)O)C(C)C)C(=O)N[C@@H](C)C(=O)N[C@@H](Cc1c[nH]c2ccccc12)C(=O)N[C@@H](CC(C)C)C(=O)N[C@H](C(=O)N[C@@H](CCCNC(=N)N)C(=O)NCC(=O)N[C@@H](CCCNC(=N)N)C(=O)N[C@@H](CCCCNC(=O)COCCOCCNC(=O)COCCOCCNC(=O)CC[C@H](NC(=O)CCCCCCCCCCCCCCCCC(=O)O)C(=O)O)C(=O)NCC(=O)NCC(=O)N[C@@H](CO)C(=O)N[C@@H](CCCCNc1c(NCCCCCN(O)C(=O)CCC(=O)NCCCCCN(O)C(=O)CCC(=O)NCCCCCN(O)C(C)=O)c(=O)c1=O)C(=O)O)C(C)C [compound 2],half-life,[1],8.4 h
semaglutide,half-life,[2],7 to 12 h
same,plasma metabolite exposures,[3],1–7%
"CC[C@H](C)[C@H](NC(=O)[C@H](Cc1ccccc1)NC(=O)[C@H](CCC(=O)O)NC(=O)[C@H](CCCNC(=N)N)NC(=O)[C@H](C)NC(=O)[C@H](C)NC(=O)[C@H](CCC(N)=O)NC(=O)[C@H](CCC(=O)O)NC(=O)[C@H](CCC(=O)O)NC(=O)[C@H](CC(C)C)NC(=O)[C@H](Cc1ccc(O)cc1)NC(=O)[C@H](CO)NC(=O)[C@H](CO)NC(=O)[C@@H](NC(=O)[C@H](CC(=O)O)NC(=O)[C@H](CO)NC(=O)[C@@H](NC(=O)[C@H](Cc1ccccc1)NC(=O)[C@@H](NC(=O)CNC(=O)[C@H](CCC(=O)O)NC(=O)[C@H](C)NC(=O)CCc1c[nH]cn1)[C@@H](C)O)[C@@H](C)O)C(C)C)C(=O)N[C@@H](C)C(=O)N[C@@H](Cc1c[nH]c2ccccc12)C(=O)N[C@@H](CC(C)C)C(=O)N[C@H](C(=O)N[C@@H](CCCNC(=N)N)C(=O)NCC(=O)N[C@@H](CCCNC(=N)N)C(=O)N[C@@H](CCCCNC(=O)COCCOCCNC(=O)COCCOCCNC(=O)CC[C@H](NC(=O)CCCCCCCCCCCCCCCCC(=O)O)C(=O)O)C(=O)NCC(=O)NCC(=O)N[C@@H](CO)C(=O)N[C@@H](CCCCNc1c(NCCCCCN(O)C(=O)CCC(=O)NCCCCCN(O)C(=O)CCC(=O)NCCCCCN(O)C(C)=O)c(=O)c1=O)C(=O)O)C(C)C [[89Zr]2, metal not drawn]",initial dose trapped in the subcutis,"[4]; PET, s.c., after 168 h",10%
same,tissue uptake at 168 h,"[4]; rat, kidney, iv, 3 nmol/kg, total radioactivity",~7 %ID/g
